The source made the active and inactive calls.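 Rule for the calls: active = mean cell viability below 80%; inactive = the rest.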
The molecules below were run on Huh-7.5 Rluc-replicon viability, CellTiter-Glo ATP, 72 h (assay: cytotoxicity in HCV replicon hepatoma cells, late-stage follow-up, cytotoxicity control for HCV NS3 helicase inhibitor project, cell-based, luminescence (AID 623961)). Conditions: at 10 µM; active compounds read low.
Procedure, shortened: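 Assay system: Huh-7.5 cells with HCV RLuc replicon. Times: cell attachment 4-5 h, compound exposure 72 h at 37 °C, 5% CO2. Signal: ATP luminescence after 30 min lysis at 23 °C. Buffer or medium: growth medium, replaced before viability reagent. Compound: 10 µM single concentration, 0.5% DMSO.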
For COc1ccc(C(=O)Nc2ccc(-c3nc4ccc(-c5nc6ccc(C)c(S(=O)(=O)O)c6s5)cc4s3)cc2)cc1, the viability was 85% (inactive). In the case of Cc1ccc2nc(-c3ccc4nc(-c5ccc(NC(=O)c6cc(F)cc(C(F)(F)F)c6)cc5)sc4c3)sc2c1S(=O)(=O)O, the viability is reported as 113% (inactive). With Cc1ccc2nc(-c3ccc4nc(-c5ccc(NC(=O)c6ccc(CNC(=O)OCC7c8ccccc8-c8ccccc87)cc6)cc5)sc4c3)sc2c1S(=O)(=O)O the viability was 102% (inactive). CCN(CC)c1ccc(-c2nc3ccc(C)c(S(=O)(=O)O)c3s2)cc1 was tested, and the viability was 99% (inactive). For Cc1ccc2nc(-c3ccc4nc(-c5ccc(NC(=O)c6ccc(F)cc6)cc5)sc4c3)sc2c1S(=O)(=O)O, the viability was 94% (inactive). With Cc1ccc2nc(-c3ccc4nc(-c5ccc(NC(=O)c6ccc(Cl)cc6)cc5)sc4c3)sc2c1S(=O)(=O)O the viability was 84% (inactive).
